Assay results gathered from unrelated publications.
Each line is one published result; the experiments were not run side by side.
Target: Serine/threonine-protein kinase MAK (MAK, Homo sapiens, UniProt P20794)
Sequence (P20794 1-623, as in one of the studies): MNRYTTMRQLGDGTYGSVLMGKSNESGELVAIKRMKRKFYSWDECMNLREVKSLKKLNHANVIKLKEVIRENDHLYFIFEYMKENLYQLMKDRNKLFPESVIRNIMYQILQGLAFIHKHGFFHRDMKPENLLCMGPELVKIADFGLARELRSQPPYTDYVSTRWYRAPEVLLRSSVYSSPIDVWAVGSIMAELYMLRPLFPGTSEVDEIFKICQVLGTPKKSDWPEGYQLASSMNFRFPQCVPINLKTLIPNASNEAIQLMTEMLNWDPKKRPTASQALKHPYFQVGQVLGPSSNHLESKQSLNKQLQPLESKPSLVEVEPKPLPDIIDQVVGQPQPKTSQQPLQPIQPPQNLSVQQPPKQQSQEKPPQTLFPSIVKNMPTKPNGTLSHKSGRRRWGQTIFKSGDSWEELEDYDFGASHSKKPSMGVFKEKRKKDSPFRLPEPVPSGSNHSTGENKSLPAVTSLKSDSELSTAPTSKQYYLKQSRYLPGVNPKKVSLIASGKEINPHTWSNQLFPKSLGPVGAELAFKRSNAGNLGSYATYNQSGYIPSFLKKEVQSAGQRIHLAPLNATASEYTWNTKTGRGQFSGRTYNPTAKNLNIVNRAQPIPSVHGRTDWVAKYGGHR

CN(C)c1ncc(F)c(-c2cnn3ncccc23)n1  remaining binding (binding; 1 µM): 91%
COc1ncc2cc3ccccc3nc2c1C#N  remaining binding (binding, competition with immobilised ligand; 5 µM): 87%
O=C(c1ccc(Nc2ncc(Cl)c(-c3ccc(Cl)s3)n2)cc1)N1CCC(N2CCCC2)CC1  remaining binding (binding, competition with immobilised ligand; 1 µM): 85%
CN(CCCC(F)(F)F)c1nccc(-c2cnn3ncccc23)n1  remaining binding (binding; 1 µM): 100%
O=C(N1CCS(=O)(=O)CC1)N1C[C@H](c2ccc(OC(F)(F)F)cc2)C[C@H](c2nc(C3CC3)no2)C1  remaining binding (binding, competition with immobilised ligand; 1 µM): 100%
CC1CCCN1c1nccc(-c2cnn3ncccc23)n1 (stereo not shown)  remaining binding (binding; 1 µM): 100%
O=C(Nc1cnc(Oc2ccc(F)cc2)nc1)N1CCc2ncccc2[C@@H]1c1ccc(F)cc1  remaining binding (cell-free assay, competition with immobilised ligand; 1 µM): 100%
CN(C)c1nccc(-c2cnc3ncccn23)n1  remaining binding (binding; 1 µM): 100%
O=C(NCCCN1CCOCC1)c1ccc(Nc2ncc(Cl)c(-c3ccc(Cl)s3)n2)cc1  remaining binding (binding, competition with immobilised ligand; 1 µM): 100%
N[C@@H]1CCN(c2nccc(-c3cnn4ncccc34)n2)C1  remaining binding (binding; 1 µM): 100%
CO[C@H]1CC[C@H](CNc2ccc(S(=O)(=O)NC(=O)c3ccc(N4CCN(CC5=C(c6ccc(Cl)cc6)CC(C)(C)CC5)CC4)cc3Oc3cnc4[nH]ccc4c3)cc2[N+](=O)[O-])CC1  remaining binding (cell-free assay, competition with immobilised ligand; 1 µM): 90%
FC(F)(F)Oc1cccc(-c2cnc3ccc(-c4ccncc4)nn23)c1  remaining binding (cell-free assay, competition with immobilised ligand; 5 µM): 99%
O=C(NCC1CCOCC1)c1n[nH]cc1NC(=O)c1c(F)cccc1F  remaining binding (binding, competition with immobilised ligand; 1 µM): 56%
O=C(c1ccc(Nc2ncc(Cl)c(-c3cc4ccccc4s3)n2)cc1)N1CCC(N2CCCC2)CC1  remaining binding (binding, competition with immobilised ligand; 1 µM): 100%
C[C@@H](c1cccc(C#N)c1)n1cc(Cl)cc(C(N)=O)c1=N  remaining binding (binding, competition with immobilised ligand; 1 µM): 94%
COc1cnc(Nc2cccc(S(N)(=O)=O)c2)nc1N1CCN(c2ccccc2)CC1  remaining binding (binding, competition with immobilised ligand; 1 µM): 100%
CCC(=O)N[C@H]1CC[C@@H](C(=O)N(C)c2ccc(-c3nc4ccccc4o3)cc2)C1  remaining binding (cell-free assay, competition with immobilised ligand; 1 µM): 85%
CN(c1nccc(-c2cnn3ncccc23)n1)C1CC1  remaining binding (binding; 1 µM): 100%
CNC(=O)Nc1ccc2c(c1)[C@@]1(CC2)OC(=O)N(CC(=O)N(Cc2ccc(F)cc2)[C@@H](C)C(F)(F)F)C1=O  remaining binding (cell-free assay, competition with immobilised ligand; 1 µM): 100%
C[C@H]1CCN(c2nccc(-c3cnn4ncccc34)n2)C1  remaining binding (binding; 1 µM): 66%
Cn1nc(C(=O)NCc2ccc(C(=O)O)cc2)cc1-c1ccc2[nH]ccc2c1  remaining binding (cell-free assay, competition with immobilised ligand; 0.1 µM): 92%
CCN1CCN(Cc2ccc(C(=O)Nc3ccc(C)c(Oc4ccc5c(c4)CC(=O)N5)c3)cc2C(F)(F)F)CC1  remaining binding (binding, competition with immobilised ligand; 1 µM): 100%
